In brackets after ≈: the same amount, converted by molar mass.
How the values were obtained:
Escherichia coli [1] = assay: Antimicrobial activity against Escherichia coli ESS 2231 at 200 ug/ml after 24 hrs by cup plate method; format: functional; details: ESS 2231, 24 h, read-out: DIZ
Staphylococcus aureus [2] = assay: Antimicrobial activity against Staphylococcus aureus MTCC 96 at 200 ug/ml after 24 hrs by cup plate method; format: functional; details: MTCC 96, 24 h, read-out: DIZ
Bacillus subtilis [3] = assay: Antimicrobial activity against Bacillus subtilis MTCC 441 at 200 ug/ml after 24 hrs by cup plate method; format: functional; details: MTCC 441, 24 h, read-out: DIZ
Pseudomonas aeruginosa [4] = assay: Antimicrobial activity against Pseudomonas aeruginosa MTCC 1688 at 200 ug/ml after 24 hrs by cup plate method; format: functional; details: MTCC 1688, 24 h, read-out: DIZ
Bacillus subtilis [5] = assay: Antimicrobial activity against Bacillus subtilis MTCC 441 at 0.02 ml of 1 mg/ml after 24 hrs by cup plate method; format: functional; details: MTCC 441, 24 h, read-out: DIZ
Summary of the method: (§1)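 Cup-plate diffusion on Mueller-Hinton/nutrient agar swab-streaked with suspension, 6 mm cups bored. Each compound at 1 mg/ml in DMSO, 0.02 ml per cup; DMSO as solvent control. Amoxicillin for bacteria and fluconazole for fungi at 200 and 500 respectively as references. Incubation 37 °C for 24 h. Inhibition zone diameter in mm, triplicate, mean ± SD.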

Pseudomonas aeruginosa [6] = assay: Antimicrobial activity against Pseudomonas aeruginosa MTCC 1688 at 0.02 ml of 1 mg/ml after 24 hrs by cup plate method; format: functional; details: MTCC 1688, 24 h, read-out: DIZ; summary of the method: as §1
[7] = system: Radical scavenging activity; assay: Antioxidant activity assessed as DPPH radical scavenging activity after 20 to 30 mins; format: functional
Summary of the method: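 Test solution (2 ml at 25, 50, 75, 100, 125) mixed with 2 ml ethanolic DPPH, held in the dark at ambient temperature 20–30 min, then A517 read against an ethanol blank. Tocopherol used as standard. % scavenging = (Acontrol−Atest)/Acontrol×100, run in triplicate. IC50 read graphically from the % scavenging versus concentration plot.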

Rattus norvegicus = assay: Antiinflammatory activity in Wister rat assessed as inhibition of carrageenan-induced paw edema at 100 mg/kg, po administered 1 hr before carrageenan challenge measured after 3 hrs by plethysmograph analysis; format: functional
Summary of the method: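 Rats of either sex, 150–220 g, food withheld 4 h. Compound or diclofenac sodium 100 mg/kg p.o., or 0.5% sodium CMC at 10 ml/kg as vehicle control, given 1 h before 0.05 ml of 1% carrageenan subplantar into the right hind paw. Paw volume read by water-displacement plethysmograph at 0, 30, 60, 120 and 180 min. % edema inhibition = 100(1−Vt/Vc); n=5, control n=6; ANOVA/Dunnett.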

Brain = assay: Antioxidant activity against lipid peroxidation in Wister rat brain homogenates assessed as thiobarbituric acid reactive substance formation after 30 mins by spectrophotometer analysis; format: functional, tissue-based; details: 0.5 h
Summary of the method: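 Whole brain minus cerebellum from overnight-fasted rats of either sex, 200–220 g. Homogenized 10% w/v in 0.15 M KCl and spun at 800 rpm for 10 min. Reaction incubated 37 °C for 30 min, then TBA:TCA (1:1) and BHT added, heated 80 °C for 20 min, cooled, centrifuged, A532 read.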

[8] = Antioxidant activity assessed as hydroxyl radical scavenging activity after 15 mins; format: functional
Summary of the method: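 Deoxyribose degradation mix: 2-deoxy-2-ribose 2.8 mM, KH2PO4–KOH 20 mM pH 7.4, FeCl3, EDTA, H2O2 1.0 mM, ascorbic acid, plus compound in methanol. Incubated 1 h at 37 °C. A 0.5 ml aliquot taken with 1 ml 2.8% TCA and 1 ml 1% TBA, heated 90 °C for 15 min, cooled, A532 read. % inhibition against blank.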

Mus musculus [9] = assay: Acute toxicity in Swiss albino mouse assessed as mortality up to 1500 mg/kg, po; format: organism-based; set-up: dose 1500 mg/kg, route oral; details: in vivo
Summary of the method: (§2)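 Swiss albino mice (6–8 weeks, 25–30 g) were dosed orally at 500, 1000 or 1500 mg/kg, following OECD guidelines. Body weight, food and water intake, behavioural patterns and mortality were recorded and compared with a control group.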

[10] = Cytotoxicity against brine shrimps larvae assessed as mortality after 24 hrs; format: organism-based; details: artemia, in vivo; read-out: ED50
Summary of the method: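 Shrimp eggs were hatched in filtered artificial sea water (38 g sea salt/L) in a divided tank. Larvae were exposed in vials at several concentrations under a lamp, and survivors were counted 24 h later. ED50 and 95% confidence intervals were derived from % larvae surviving by Finney probit analysis.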

Mus musculus [11] = assay: Acute toxicity in Swiss albino mouse assessed as gross behavioral changes up to 1500 mg/kg, po; format: organism-based; set-up: dose 1500 mg/kg, route oral; details: in vivo; summary of the method: as §2
Mus musculus [12] = assay: Analgesic activity in Swiss albino mouse assessed as inhibition of acetic acid-induced writhing response at 100 mg/kg, po administered 1 hr before acetic acid challenge after 5 mins; format: functional
Aspergillus niger [13] = assay: Antimicrobial activity against Aspergillus niger MTCC 292 at 0.02 ml of 1 mg/ml after 24 hrs by cup plate method; format: functional; details: MTCC 292, 24 h, read-out: DIZ; summary of the method: as §1
[14] = Antioxidant activity assessed as trolox equivalents of cupric reducing antioxidant capacity after 30 mins; format: functional
Summary of the method: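 Mix of 1 ml CuCl2 (10 mM), 1 ml ethanolic neocuproine (7.5 mM), 1 ml ammonium acetate buffer (pH 7.0, 1 M), 1 ml compound or standard solution and 0.1 ml water, total 4.1 ml. A450 read after 30 min against reagent blank. TEAC = ε test/ε Trolox.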

Escherichia coli [15] = assay: Antimicrobial activity against Escherichia coli ESS 2231 at 0.02 ml of 1 mg/ml after 24 hrs by cup plate method; format: functional; details: ESS 2231, 24 h, read-out: DIZ; summary of the method: as §1
Candida albicans [16] = assay: Antimicrobial activity against Candida albicans MTCC 227 at 0.02 ml of 1 mg/ml after 24 hrs by cup plate method; format: functional; details: MTCC 227, 24 h, read-out: DIZ; summary of the method: as §1
Staphylococcus aureus [17] = assay: Antimicrobial activity against Staphylococcus aureus MTCC 96 at 0.02 ml of 1 mg/ml after 24 hrs by cup plate method; format: functional; details: MTCC 96, 24 h, read-out: DIZ; summary of the method: as §1
Aspergillus niger [18] = assay: Antimicrobial activity against Aspergillus niger MTCC 292 at 500 ug/ml after 24 hrs by cup plate method; format: functional; details: MTCC 292, 24 h, read-out: DIZ
Candida albicans [19] = assay: Antimicrobial activity against Candida albicans MTCC 227 at 500 ug/ml after 24 hrs by cup plate method; format: functional; details: MTCC 227, 24 h, read-out: DIZ

Structure (SMILES)	zone of inhibition at 1000 µg/mL (Bacillus subtilis [5])	zone of inhibition at 1000 µg/mL (Pseudomonas aeruginosa [6])	IC50 [7]	inhibition in vivo at 100 mg/kg (Rattus norvegicus)	IC50 (Brain)	IC50 [8]	Activity (Mus musculus [9])	LC50 at 24 h [10]	Activity (Mus musculus [11])	inhibition in vivo at 100 mg/kg (Mus musculus [12])	zone of inhibition at 1000 µg/mL (Aspergillus niger [13])	TEAC (Trolox equivalents) [14]	zone of inhibition at 1000 µg/mL (Escherichia coli [15])	zone of inhibition at 1000 µg/mL (Candida albicans [16])	zone of inhibition at 1000 µg/mL (Staphylococcus aureus [17])	also measured
CC1(C)S[C@@H]2[C@H](NC(=O)[C@H](N)c3ccc(O)cc3)C(=O)N2[C@H]1C(=O)O [AMOXICILLIN]																zone of inhibition at 200 µg/mL (Escherichia coli [1]): 22.6 mm; zone of inhibition at 200 µg/mL (Staphylococcus aureus [2]): 22 mm; zone of inhibition at 200 µg/mL (Bacillus subtilis [3]): 21.2 mm; zone of inhibition at 200 µg/mL (Pseudomonas aeruginosa [4]): 21.4 mm
O=C(NCC(=O)N(C(=O)NC1CCCCC1)C1CCCCC1)/C(=C\c1ccccc1)NC(=O)c1ccccc1	19.2 mm	19.4 mm	49.8 µM	35.5%	58.8 µM	57.1 µM	Non-toxic	6.02 µg/mL (≈ 11.3 µM)	Non-toxic	54%	19.1 mm	0.89	20.2 mm	20.7 mm	18.1 mm	
OC(Cn1cncn1)(Cn1cncn1)c1ccc(F)cc1F [FLUCONAZOLE]																zone of inhibition at 500 µg/mL (Aspergillus niger [18]): 24 mm; zone of inhibition at 500 µg/mL (Candida albicans [19]): 23.2 mm
O=C(NCC(=O)N(C(=O)NC1CCCCC1)C1CCCCC1)/C(=C\c1ccc(O)cc1)NC(=O)c1ccccc1	22.4 mm	18.5 mm	51 µM	31.5%	65.6 µM	74.7 µM	Non-toxic	9.1 µg/mL (≈ 16.6 µM)	Non-toxic	27.6%	12.4 mm	2.91	19.8 mm	13.2 mm	13.4 mm	
O=C(NC(CS)C(=O)N(C(=O)NC1CCCCC1)C1CCCCC1)/C(=C\c1ccc(Cl)cc1)NC(=O)c1ccccc1 (stereo unspecified)	18.4 mm	17.4 mm	57.1 µM	22.8%	60.7 µM	66.3 µM	Non-toxic	10 µg/mL (≈ 16.4 µM)	Non-toxic	40.8%	21.2 mm	2.65	18.3 mm	13.5 mm	16.5 mm	
CC(C)c1ccc(/C=C(/NC(=O)c2ccccc2)C(=O)NC(CS)C(=O)N(C(=O)NC2CCCCC2)C2CCCCC2)cc1 (stereo unspecified)	15.2 mm	15.4 mm	74.7 µM	28.2%	92.8 µM	82.2 µM	Non-toxic	16.7 µg/mL (≈ 27 µM)	Non-toxic	58.5%	14.4 mm	2.36	11.8 mm	12.2 mm	12.9 mm	

Source: ChEMBL document CHEMBL3232756, “Synthesis and biological evaluation of N-dehydrodipeptidyl-N,N'-dicyclohexylurea analogs” (Eur J Med Chem, 2014)
